Here are results for 1 compound from paper PMC7037572 (Journal of Advanced Research, 2020).

Holding throughout (assay type): cell-based
What all share (settings): pre-treated 1 h, MSU 500 μg/ml 12 h

In assay [1] the test system is MSU-treated THP-1 cells. The assay is described as follows: cAMP levels in MSU-treated THP-1 cells. (cAMP levels reflect the balance of adenylyl cyclase and phosphodiesterase activity.)
The test system of assay [2] is MSU-treated THP-1 cells. The assay is described as follows: IL-1β in culture supernatants of MSU-treated THP-1 cells. Put shortly:
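PMA-differentiated THP-1 cells (ATCC) were pre-treated 1 h with the test compound or a reference P2Y14R antagonist, then stimulated with MSU (500 μg/ml) for 12 h. IL-1β in collected culture supernatants was measured by ELISA kit. n = 4 per group; mean ± SD; one-way ANOVA with Tukey test, p < 0.05.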

Assay [3] deals with NLRP3 inflammasome. The assay is described as follows: Western blot of NLRP3, ASC and Caspase-1 p20 in MSU-treated THP-1 cells. An outline of the steps:
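THP-1 cells (PMA-differentiated, pre-treated 1 h, MSU 500 μg/ml 12 h) were lysed in RIPA buffer. Lysates were resolved by 8–12% SDS-PAGE and transferred to PVDF. After blocking, membranes took primary antibodies overnight at 4 °C, three TBST washes and HRP secondary antibodies for 2 h, with ECL detection. n = 4 per group; mean ± SD; one-way ANOVA/Tukey.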
Background: A western blot detects proteins with antibodies after separation by electrophoresis.

SMILES strings stand for the structures.

In the case of `O=C(O)c1cc(-c2ccc(C3CCNCC3)cc2)c2ccc(-c3ccc(C(F)(F)F)cc3)cc2c1` [PPTN], in assay [1], the “effect on MSU-induced decrease of cAMP concentrations” value is “reversed”. The “effect on IL-1β release into the supernatant” value in assay [2] is “apparently inhibited the release of IL-1β”. In addition, the “effect on MSU-increased protein expressions of NLRP3, ASC and Caspase-1 p20” value in assay [3] was “reversed”.
